Here are results for 8 compounds from ChEMBL document CHEMBL4765234 (J Med Chem, 2016).

Active and inactive are the calls of the source. The rule behind the calls is not given here.

Series [1] concerns the target T1, Free fatty acid receptor 1 (Homo sapiens, UniProt O14842). Kind of series: Agonist activity at human recombinant full length GPR40 overexpressed in human HEK293 cells assessed as increase in intracellular calcium level measured over 3 mins by calcium 4 dye based FLIPR assay. It is filed as functional, cell-based. Put shortly: (§1)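 HEK293 cells overexpressing hGPR40 (25K/well) were cultured overnight in DMEM/F12 with 0.2% FBS and geneticin. Compound was tested at 40 μM–0.1 nM final (20-point, 1% DMSO), and FLIPR fluorescence was read over 3 min.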
For orientation: Calcium assays in cells follow changes in intracellular calcium, usually with a dye or a luminescent sensor.

Series [2] deals with Free fatty acid receptor 1 (Mus musculus) (UniProt Q76JU9). The series is described as follows: Agonist activity at GPR40 in mouse MIN6 cells assessed as induction of glucose-mediated insulin secretion incubated for 2 hrs by ELISA. It is filed as cell-based. Put shortly:
(§2)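 Glucose-dependent insulin secretion in mouse MIN6 cells or rat islet cells, scored as secretion above the glucose-alone level.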

Series [3] has as its target T1, Free fatty acid receptor 1. Kind of series: Agonist activity at human recombinant full-length Prolink-tagged GPR40 fused with EA-tagged beta-arrestin expressed in human HEK293 cells assessed as induction of beta-arrestin recruitment measured after 90 mins by beta-galactosidase based PathHunter assay relative to control. Format: cell-based. The note with it: filed as agonist. Put shortly: (§3)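 PathHunter β-gal complementation. Cells were incubated overnight at 5000/well in medium with 1% heat-inactivated FBS. Compound was added as a 20-point 2-fold series from a top final of 100 μM (1% DMSO) for 90 min at 37 °C, followed by detection reagents and chemiluminescence read after 1 h at rt.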
Background: Arrestin recruitment assays detect the binding of arrestin to an activated receptor.

A short description of series [4]: Dissociation constant, pKa1 of compound by potentiometric method. Format: physicochemical. The essentials: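 pKa values measured potentiometrically.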
Series [5] addresses Free fatty acid receptor 1 (Rattus norvegicus, UniProt Q8K3T4). The series is described as follows: Agonist activity at Prolink-tagged rat GPR40 fused with EA-tagged beta-arrestin expressed in human U2OS cells assessed as induction of beta-arrestin recruitment measured after 90 mins by beta-galactosidase based PathHunter assay. Format: cell-based. Put shortly:
as §3

Series [6] addresses Free fatty acid receptor 1 (Mus musculus, UniProt Q76JU9). The series is described as follows: Agonist activity at Prolink-tagged mouse GPR40 fused with EA-tagged beta-arrestin expressed in human U2OS cells assessed as induction of beta-arrestin recruitment measured after 90 mins by beta-galactosidase based PathHunter assay. It is filed as cell-based. Put shortly:
as §3

Series [7] addresses T1, Free fatty acid receptor 1. The series is described as follows: Agonist activity at human recombinant full length GPR40 overexpressed in human HEK293 cells assessed as increase in intracellular calcium level measured over 3 mins by calcium 4 dye based FLIPR assay relative to 100 uM linoleic acid. It is filed as functional, cell-based. The conditions noted are these: filed as agonist. The essentials:
as §1

Series [8] has as its target T2, Peroxisome proliferator-activated receptor gamma (Homo sapiens) (UniProt P37231).
T2 sequence (whole entry): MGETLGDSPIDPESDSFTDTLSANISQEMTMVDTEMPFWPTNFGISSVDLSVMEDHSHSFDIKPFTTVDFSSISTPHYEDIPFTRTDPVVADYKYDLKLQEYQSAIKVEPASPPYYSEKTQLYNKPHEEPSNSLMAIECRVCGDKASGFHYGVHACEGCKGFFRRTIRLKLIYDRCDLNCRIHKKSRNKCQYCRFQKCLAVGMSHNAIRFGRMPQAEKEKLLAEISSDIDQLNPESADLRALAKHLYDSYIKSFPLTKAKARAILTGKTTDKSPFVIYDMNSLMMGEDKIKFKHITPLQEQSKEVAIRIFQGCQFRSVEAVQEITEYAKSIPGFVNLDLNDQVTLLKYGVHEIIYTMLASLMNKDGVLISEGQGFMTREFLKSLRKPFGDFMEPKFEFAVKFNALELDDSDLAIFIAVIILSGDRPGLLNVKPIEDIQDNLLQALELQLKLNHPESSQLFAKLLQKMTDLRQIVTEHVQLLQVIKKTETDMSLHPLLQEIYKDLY
The series is described as follows: Displacement of [3H]-[…] from PPARgamma (unknown origin) expressed in baculovirus infected Sf9 insect cells upto 30 uM measured after 10 hrs by microbeta scintillation counting analysis. The note with it: dose microM <=30, time 10.0 hrs. The essentials:
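Scintillation proximity assay. Sf9 lysates with baculovirus-expressed PPARα (0.3 μg), PPARδ (0.5 μg) or PPARγ (1.25 μg), each with RXRα, were bound via biotinylated DR2 oligo (0.126 nM) to streptavidin yttrium silicate beads. Buffer was HEPES pH 7.8 with KCl, MgCl2, DTT, CHAPS, 14% glycerol and salmon sperm DNA. A 3H reference agonist ligand was used, with 11 compound concentrations, for 10 h. Nonspecific binding was defined with 10000 nM unlabeled reference. Ki was derived from IC50.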

The target of series [9] is T1, Free fatty acid receptor 1. Kind of series: Agonist activity at human recombinant full length GPR40 overexpressed in human HEK293 cells assessed as increase in inositol phosphate accumulation in presence of terbium cryptate-labeled anti IP1/d2-labelled IP1 measured after 120 mins by HTRF assay. It is filed as functional, cell-based. Put shortly:
(§4)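 HEK293 hGPR40 cells (20K/well) were cultured overnight, washed, and held in IP1 stimulation buffer. IP-1 was measured by competitive HTRF immunoassay with terbium cryptate anti-IP1 mAb and d2-labelled IP1.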
On the technique in general: Time-resolved FRET reads energy transfer from a long-lived donor to a nearby acceptor.

In series [10] the target is Free fatty acid receptor 1 (Rattus norvegicus) (UniProt Q8K3T4). Kind of series: Agonist activity at Prolink-tagged rat GPR40 fused with EA-tagged beta-arrestin expressed in human U2OS cells assessed as induction of beta-arrestin recruitment measured after 90 mins by beta-galactosidase based PathHunter assay relative to control. Format: cell-based. The conditions noted are these: filed as agonist. The essentials: as §3

Series [11] deals with T1, Free fatty acid receptor 1. The series is described as follows: Displacement of [3H]-TAK-875 from human recombinant full-length GPR40 expressed in human HEK293 cell membrane incubated for 2 hrs by solid scintillation counting method. The conditions noted are these: for Activity: filed as agonist. It is filed as cell membranes.
Series [12] addresses Free fatty acid receptor 1 (Mus musculus) (UniProt Q76JU9). The series is described as follows: Agonist activity at Prolink-tagged mouse GPR40 fused with EA-tagged beta-arrestin expressed in human U2OS cells assessed as induction of beta-arrestin recruitment measured after 90 mins by beta-galactosidase based PathHunter assay relative to control. It is filed as cell-based. The note with it: filed as agonist. The essentials:
as §3

The target of series [13] is Free fatty acid receptor 1 (Rattus norvegicus) (UniProt Q8K3T4). The series is described as follows: Agonist activity at GPR40 in Sprague-Dawley rat pancreatic islets assessed as induction of glucose-mediated insulin secretion measured after 90 mins in EBSS buffer by ELISA. Format: tissue-based. The conditions noted are these: Pancreatic islet. The essentials: as §2

The target in series [14] is T1, Free fatty acid receptor 1. The series is described as follows: Displacement of [3H]-(S)-2-(6-((2',6'-dimethyl-4'-(3-(methylsulfonyl)propoxy)biphenyl-3-yl)methoxy)-2,3-dihydrobenzofuran-3-yl)acetic acid from human recombinant full-length GPR40 expressed in human HEK293 cell membrane assessed as residence time by radioligand competitive assay. The note with it: filed as agonist. Format: cell membranes. Put shortly: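 Residence time came from competitive association kinetics. [3H]-radioligand binding to human GPR40 HEK293 membranes (5 μg, rt, Tris/Ca/Mg/0.1% BSA buffer) was measured at time points over 0–3 h, with and without several concentrations of unlabeled test compound. Fits used association and dissociation rates of the radioligand from independent kinetic experiments.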

The target of series [15] is T1, Free fatty acid receptor 1. Kind of series: Agonist activity at human recombinant full length GPR40 overexpressed in human HEK293 cells assessed as increase in inositol phosphate accumulation in presence of terbium cryptate-labeled anti IP1/d2-labelled IP1 measured after 120 mins by HTRF assay relative to AMG837. It is filed as functional, cell-based. The conditions noted are these: filed as agonist. Put shortly: as §4

Sequence of Free fatty acid receptor 1 (Rattus norvegicus, UniProt Q8K3T4) (Q8K3T4 whole entry, the tested form may be a part): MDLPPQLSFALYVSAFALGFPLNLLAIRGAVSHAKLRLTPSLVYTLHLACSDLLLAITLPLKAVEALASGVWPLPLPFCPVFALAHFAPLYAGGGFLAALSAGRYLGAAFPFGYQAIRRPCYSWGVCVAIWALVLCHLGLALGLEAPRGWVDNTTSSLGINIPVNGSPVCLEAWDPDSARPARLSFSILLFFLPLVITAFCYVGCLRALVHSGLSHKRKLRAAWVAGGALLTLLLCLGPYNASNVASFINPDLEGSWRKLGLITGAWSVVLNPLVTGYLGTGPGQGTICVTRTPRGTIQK
Sequence of Free fatty acid receptor 1 (Rattus norvegicus) (Q8K3T4 whole entry, the tested form may be a part): as above
Sequence of Free fatty acid receptor 1 (Mus musculus, UniProt Q76JU9) (Q76JU9 whole entry, the tested form may be a part): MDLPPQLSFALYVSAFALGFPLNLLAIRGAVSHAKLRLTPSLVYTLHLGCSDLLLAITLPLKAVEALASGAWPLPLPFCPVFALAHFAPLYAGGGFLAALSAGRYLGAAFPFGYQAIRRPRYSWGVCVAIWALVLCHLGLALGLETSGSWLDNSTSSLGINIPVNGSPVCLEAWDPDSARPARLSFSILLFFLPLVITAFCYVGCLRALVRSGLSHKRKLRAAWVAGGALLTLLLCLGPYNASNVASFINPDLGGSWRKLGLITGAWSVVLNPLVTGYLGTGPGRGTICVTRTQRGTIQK
Sequence of Free fatty acid receptor 1 (Mus musculus) (Q76JU9 whole entry, the tested form may be a part): as above
T1 sequence (O14842 whole entry): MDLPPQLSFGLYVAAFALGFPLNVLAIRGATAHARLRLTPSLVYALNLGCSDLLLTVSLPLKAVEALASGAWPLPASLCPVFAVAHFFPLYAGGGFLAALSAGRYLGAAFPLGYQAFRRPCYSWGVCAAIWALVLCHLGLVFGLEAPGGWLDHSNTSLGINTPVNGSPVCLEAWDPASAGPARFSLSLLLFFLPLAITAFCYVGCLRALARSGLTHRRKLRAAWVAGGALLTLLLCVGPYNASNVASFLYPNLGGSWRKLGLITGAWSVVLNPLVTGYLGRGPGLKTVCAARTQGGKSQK

In general, EC50 refers to the concentration needed to bring the measured effect to its halfway point. In general, Emax refers to the maximal effect, on the per cent scale that the assay sets. For orientation: pKa means the pH at which an ionisable group is half protonated. Read a low pKa as a stronger acid or weaker base. What is called Ki is a measure of affinity in units of concentration, obtained from inhibition or displacement. For the compound `CC#C[C@@H](CC(=O)O)c1ccc(OCc2ccc(CN3CCC4(CC3)CN(C)c3ccccc34)cc2)cc1`, the EC50 was determined as 55 nM in series [1], 5.5 nM in series [5], 3.3 nM in series [6] and 12 nM in [9]. In addition, the result in series [2] (filed as agonist) and in series [13] (filed as agonist) was Active. For the same compound, the Emax in series [3] was 134%; in series [7] it was 47%; in [10], 126%; in series [12], 131%; in series [15], 268%. The compound further displayed a pKa in series [4] of 4.3. The outcome in series [8] was inactive. In addition, the Ki in series [11] came out at 11 nM. The TIME in series [14] was found to be 0.783 h.

Consider `O=C(O)C[C@@H](c1ccc(OCc2ccc3nc(-c4ccccc4)nn3c2)cc1)c1ccon1`, for which the EC50 in series [1] was found to be 14 nM; in series [5] it was 14000 nM; in [6] it was 3800 nM; in [9] it was 68 nM. Further, the outcome in series [2], in series [8] and in series [13] was inactive. Moreover, the Emax in series [3] came out at 141%; in series [7], 54%; in [10] it was 61%; in series [12] it was 98%; in [15] it was 124%. Besides, in series [4], the pKa worked out at 1.9. Besides, the Ki in series [11] amounted to 79 nM. Further, in series [14], the TIME was 0.367 h.

As for `CC#C[C@@H](CC(=O)O)c1ccc(OCc2ccc(CN3CCC4(CCc5ccccc54)CC3)cc2)cc1`, the EC50 in series [1] was found to be 19 nM; in [5], 1.3 nM; in series [6] it was 0.88 nM; in series [9], 6.2 nM. Also, the result in series [2] (filed as agonist) and in series [13] (filed as agonist) was Active. Also, the Emax in [3] amounted to 137%; in [7], 46%; in series [10], 135%; in [12], 135%; in series [15], 249%. This compound returned a pKa in series [4] of 4.6. Besides, the outcome in series [8] was inactive. Also, in series [11], the Ki was 4.6 nM. Further, the TIME in [14] stood at 1.1 h.

On to `CC#C[C@@H](CC(=O)O)c1ccc(OCc2ccc(CN3CCCc4cccc(OC)c43)s2)cc1`, for which the figures for the Emax in series [3], in [10] and in series [12] were 139%, 121% and 137%, respectively. Also, the pKa in series [4] worked out at 3.4. The EC50 was found to be 3 nM in series [5] and 1 nM in [6]. Moreover, the Activity entry in series [11] is “Dose-dependent effect”.

`O=C(O)CCc1ccc(OCc2ccc(CN3CCC4(C=Cc5ccccc54)CC3)cc2)cc1F`: the EC50 came out at 180 nM in series [1], 160 nM in series [5], 32 nM in series [6] and 39 nM in [9]. The outcome in [2], in [8] and in series [13] was inactive. The maximum response (Emax) turned out to be 144% in series [3]; 80% in series [7]; 114% in [10]; 127% in series [12]; 282% in series [15]. Further, the pKa in series [4] stood at 3.9. For the same compound, in [11], the Ki came out at 68 nM. For the same compound, the TIME in [14] was 0.2 h.

In the case of `CC#C[C@@H](CC(=O)O)c1ccc(OCc2ccc(CN3CCC4(C=Cc5ccccc54)CC3)s2)cc1`, the EC50 in series [1] is 12 nM; in series [5], 0.93 nM; in series [6], 0.46 nM; in [9] it was 0.6 nM. Further, the result in series [2] (filed as agonist) and in series [13] (filed as agonist) was Active. The Emax in series [3] worked out at 116%; in series [7], 50%; in series [10], 113%; in series [12] it was 119%; in series [15], 145%. Moreover, the pKa in series [4] was 4.2. In series [8], the result was inactive. Also, in series [11], the Ki amounted to 4.8 nM. The TIME in [14] was determined as 0.667 h.

For the compound `CC#C[C@@H](CC(=O)O)c1ccc(OCc2ccc(CN3CCC4(C=Cc5ccccc54)CC3)cc2)cc1` [LY2881835], the outcome in series [2] (filed as agonist) and in series [13] (filed as agonist) was Active. Moreover, the Emax in [3] was determined as 137%; in series [7], 62%; in series [10] it was 124%; in series [12], 133%; in [15], 162%. In [4], this compound gave a pKa of 4.1. Moreover, the values for the EC50 in series [6] (u2os) and in [9] were 0.85 nM and 1.2 nM, respectively. Besides, the outcome in series [8] was inactive. For the same compound, the Activity entry in series [11] is “Dose-dependent effect”. Moreover, in series [14], the TIME came to 2 h.

For `CC#C[C@@H](CC(=O)O)c1ccc(OCc2ccc(CN3CCC4(CCc5ccccc54)CC3)s2)cc1`, the EC50 was 8 nM in series [1], 1.7 nM in series [5], 1.2 nM in [6] and 6.1 nM in series [9]. Also, the result in series [2] (filed as agonist) and in series [13] (filed as agonist) was Active. In addition, the Emax came out at 121% in [3]; 50% in series [7]; 108% in series [10]; 126% in series [12]; 132% in [15]. In [4], this compound had a pKa of 3.4. Also, the result in [8] was inactive. Moreover, in [11], the Ki worked out at 8.2 nM. Besides, in series [11], the Activity entry was “Dose-dependent effect”. Also, the TIME in series [14] is 1.03 h.
